What all share (assay type): functional
Experiment [1] relates to Staphylococcus aureus. Put plainly: Antibacterial activity against standard Staphylococcus aureus after 20 hrs by agar dilution method. A digest of the protocol:
(§1)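 Agar dilution MIC. The inoculum came from a seed culture in Sensitivity test broth. A 5 µl portion of a cell suspension of about 10^6 CFU/ml was inoculated onto Sensitivity disk agar supplemented with 5% horse blood. Plates were incubated at 37 °C for 20 h, then MIC was read.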
For orientation: Agar dilution tests growth on a series of plates holding different concentrations.

Experiment [2] concerns Staphylococcus aureus. Put plainly: Antibacterial activity against susceptible Staphylococcus aureus after 20 hrs by agar dilution method. A digest of the protocol:
as §1

For experiment [3], the system named is Staphylococcus aureus. Put plainly: Antibacterial activity against ermC-inducible resistant Staphylococcus aureus after 20 hrs by agar dilution method. A digest of the protocol:
as §1

Experiment [4] concerns Staphylococcus aureus. Put plainly: Antibacterial activity against ermB-inducible resistant Staphylococcus aureus after 20 hrs by agar dilution method. An outline of the steps: as §1
Experiment [5] deals with Streptococcus pneumoniae. Put plainly: Antibacterial activity against ermB-inducible resistant Streptococcus pneumoniae after 20 hrs by agar dilution method. An outline of the steps:
(§2)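 Agar dilution MIC. Streptococcal strains were pre-cultured on blood agar plates. A 5 µl portion of a cell suspension of about 10^6 CFU/ml was inoculated onto Sensitivity disk agar supplemented with 5% horse blood. Plates were incubated at 37 °C for 20 h, then MIC was read.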

Experiment [6] has as its system Haemophilus influenzae. Put plainly: Antibacterial activity against susceptible Haemophilus influenzae after 20 hrs by agar dilution method. A digest of the protocol:
(§3)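 MIC by agar dilution. Strains grown on blood agar plates for seed culture. About 5 µl of a suspension of roughly 10^6 CFU/ml spotted onto Sensitivity disk agar with 5% horse blood. Plates incubated at 37 °C for 20 h, then MIC read.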

Experiment [7] relates to Streptococcus pneumoniae. Put plainly: Antibacterial activity against ermB-constitutive resistant Streptococcus pneumoniae after 20 hrs by agar dilution method. An outline of the steps: as §2
Experiment [8] deals with Staphylococcus aureus. Put plainly: Antibacterial activity against ermA-constitutive resistant Staphylococcus aureus after 20 hrs by agar dilution method. A digest of the protocol: as §1
Experiment [9] deals with Moraxella catarrhalis. Put plainly: Antibacterial activity against standard Moraxella catarrhalis after 20 hrs by agar dilution method. A digest of the protocol: as §3
In experiment [10] the test system is Streptococcus pyogenes. Put plainly: Antibacterial activity against ermB-constitutive resistant Streptococcus pyogenes after 20 hrs by agar dilution method. An outline of the steps: as §2
For experiment [11], the system named is Streptococcus pneumoniae. Put plainly: Antibacterial activity against susceptible Streptococcus pneumoniae after 20 hrs by agar dilution method. An outline of the steps:
as §3

The test system of experiment [12] is Streptococcus pyogenes. Put plainly: Antibacterial activity against mefE efflux-resistant Streptococcus pyogenes after 20 hrs by agar dilution method. An outline of the steps: as §2
Experiment [13] has as its system Streptococcus pyogenes. Put plainly: Antibacterial activity against standard Streptococcus pyogenes after 20 hrs by agar dilution method. A digest of the protocol:
as §3

The subject of experiment [14] is Streptococcus pneumoniae. Put plainly: Antibacterial activity against mefE efflux-resistant Streptococcus pneumoniae after 20 hrs by agar dilution method. A digest of the protocol:
as §2

The test system of experiment [15] is Haemophilus influenzae. Put plainly: Antibacterial activity against standard Haemophilus influenzae after 20 hrs by agar dilution method. An outline of the steps: as §3

≈ marks a conversion by molar mass, not a printed value.

In the case of `CCC(=O)O[C@@H]1CC(=O)O[C@H](C)C[C@H](O)[C@H](N(C)CCCc2ccccc2)/C=C/[C@H](OC(C)=O)[C@H](C)C[C@H](CC=O)[C@H](O[C@@H]2O[C@H](C)[C@@H](O[C@H]3C[C@@](C)(OC(C)=O)[C@@H](OC(=O)CC)[C@H](C)O3)[C@H](N(C)C)[C@H]2O)[C@H]1OC`, the MIC in [1] is 0.39 µg/mL (≈ 0.367 µM); in experiment [2] it was 0.39 µg/mL (≈ 0.367 µM); in experiment [3] it was 0.39 µg/mL (≈ 0.367 µM); in experiment [4], 0.2 µg/mL (≈ 0.188 µM); in experiment [5] it was 1.56 µg/mL (≈ 1.47 µM); in experiment [6] it was 25 µg/mL (≈ 23.5 µM). Besides, the MIC in [7] is > 100 µg/mL; in experiment [8], > 100 µg/mL; in experiment [9] it was 0.39 µg/mL (≈ 0.367 µM); in experiment [10], 50 µg/mL (≈ 47 µM); in experiment [11], 0.05 µg/mL (≈ 0.047 µM); in experiment [12], 0.1 µg/mL (≈ 0.094 µM). Further, the MIC in experiment [13] was found to be 0.05 µg/mL (≈ 0.047 µM); in [14], 0.1 µg/mL (≈ 0.094 µM); in experiment [15], 3.13 µg/mL (≈ 2.94 µM).

Take `CCC(=O)O[C@@H]1CC(=O)O[C@H](C)C[C@H](O)[C@H](N(C)CCCc2ccccc2)/C=C/[C@H](OC(C)=O)[C@H](C)C[C@H](CC=O)[C@H](O[C@@H]2O[C@H](C)[C@@H](O)[C@H](N(C)C)[C@H]2O)[C@H]1OC`: the MIC in experiment [1] was 0.39 µg/mL (≈ 0.475 µM); in [2], 0.78 µg/mL (≈ 0.95 µM); in experiment [3] it was 1.56 µg/mL (≈ 1.9 µM); in experiment [4] it was 1.56 µg/mL (≈ 1.9 µM); in experiment [5], > 100 µg/mL; in experiment [6] it was 3.13 µg/mL (≈ 3.81 µM). Moreover, the MIC is > 100 µg/mL in experiment [7]; > 100 µg/mL in experiment [8]; 0.025 µg/mL (≈ 0.0305 µM) in [9]; > 100 µg/mL in [10]; 0.2 µg/mL (≈ 0.244 µM) in experiment [11]; 0.78 µg/mL (≈ 0.95 µM) in [12]. Also, the MIC in experiment [13], in [14] and in experiment [15] was 0.39 µg/mL (≈ 0.475 µM) in each case.

As to `CCC(=O)O[C@@H]1CC(=O)O[C@H](C)C[C@H](O)[C@H](N(C)CCCn2cnc(-c3cccnc3)c2)/C=C/[C@H](OC(C)=O)[C@H](C)C[C@H](CC=O)[C@H](O[C@@H]2O[C@H](C)[C@@H](O[C@H]3C[C@@](C)(O)[C@@H](OC(=O)CC)[C@H](C)O3)[C@H](N(C)C)[C@H]2O)[C@H]1OC`, the MIC in experiment [1] is 0.39 µg/mL (≈ 0.358 µM); in experiment [2], 0.2 µg/mL (≈ 0.184 µM); in [3], 0.39 µg/mL (≈ 0.358 µM); in experiment [4], 0.39 µg/mL (≈ 0.358 µM); in experiment [5] it was 100 µg/mL (≈ 91.9 µM); in experiment [6], 25 µg/mL (≈ 23 µM). Besides, the MIC was > 100 µg/mL in [7]; > 100 µg/mL in experiment [8]; 1.56 µg/mL (≈ 1.43 µM) in experiment [9]; > 100 µg/mL in [10]; 0.06 µg/mL (≈ 0.0551 µM) in [11]; 0.2 µg/mL (≈ 0.184 µM) in experiment [12]. For the same compound, the results for the MIC in experiment [13], in [14] and in experiment [15] were 0.1 µg/mL (≈ 0.0919 µM), 0.1 µg/mL (≈ 0.0919 µM) and 1.56 µg/mL (≈ 1.43 µM), respectively.

As to `CCC(=O)O[C@@H]1CC(=O)O[C@H](C)C[C@H](O)[C@H](N(C)CCCc2ccnc3ccccc23)/C=C/[C@H](OC(C)=O)[C@H](C)C[C@H](CC=O)[C@H](O[C@@H]2O[C@H](C)[C@@H](O[C@H]3C[C@@](C)(O)[C@@H](OC(=O)CC)[C@H](C)O3)[C@H](N(C)C)[C@H]2O)[C@H]1OC`, the MIC in [1] is 0.1 µg/mL (≈ 0.0933 µM); in experiment [2], 0.1 µg/mL (≈ 0.0933 µM); in experiment [3], 0.2 µg/mL (≈ 0.187 µM); in experiment [4], 0.1 µg/mL (≈ 0.0933 µM); in experiment [5] it was 0.78 µg/mL (≈ 0.727 µM); in [6], 12.5 µg/mL (≈ 11.7 µM). Besides, the MIC is 50 µg/mL (≈ 46.6 µM) in experiment [7]; > 100 µg/mL in [8]; 0.39 µg/mL (≈ 0.364 µM) in experiment [9]; > 100 µg/mL in experiment [10]; 0.013 µg/mL (≈ 0.0121 µM) in [11]; 0.1 µg/mL (≈ 0.0933 µM) in [12]. The MIC in [13] came out at 0.05 µg/mL (≈ 0.0466 µM); in experiment [14], 0.025 µg/mL (≈ 0.0233 µM); in experiment [15] it was 1.56 µg/mL (≈ 1.45 µM).

For `CCC(=O)O[C@@H]1CC(=O)O[C@H](C)C[C@H](O)[C@H](N(C)CCCCCCc2ccccc2)/C=C/[C@H](OC(C)=O)[C@H](C)C[C@H](CC=O)[C@H](O[C@@H]2O[C@H](C)[C@@H](O[C@H]3C[C@@](C)(O)[C@@H](OC(=O)CC)[C@H](C)O3)[C@H](N(C)C)[C@H]2O)[C@H]1OC`, the MIC in experiment [1] is 0.39 µg/mL (≈ 0.367 µM); in experiment [2], 0.39 µg/mL (≈ 0.367 µM); in experiment [3] it was 0.39 µg/mL (≈ 0.367 µM); in experiment [4] it was 0.2 µg/mL (≈ 0.188 µM); in experiment [5], 6.25 µg/mL (≈ 5.88 µM); in [6], 25 µg/mL (≈ 23.5 µM). The MIC in experiment [7] amounted to 50 µg/mL (≈ 47 µM); in experiment [8] it was 100 µg/mL (≈ 94 µM); in experiment [9], 0.78 µg/mL (≈ 0.734 µM); in experiment [10], 25 µg/mL (≈ 23.5 µM); in [11] it was 0.1 µg/mL (≈ 0.094 µM); in experiment [12] it was 0.2 µg/mL (≈ 0.188 µM). For the same compound, the MIC in experiment [13] was 0.2 µg/mL (≈ 0.188 µM); in experiment [14], 0.2 µg/mL (≈ 0.188 µM); in experiment [15], 6.25 µg/mL (≈ 5.88 µM).

The values above are taken from ChEMBL document CHEMBL1157144, “Novel 16-membered macrolides modified at C-12 and C-13 positions of midecamycin A1 and miokamycin. Part 1: Synthesis and evaluation of 12,13-carbamate and 12-arylalkylamino-13-hydroxy analogues” (2008).
